In PMC7941214 (Journal of medicinal chemistry, 2019):
“And” between values parts separate entries of the source, which are not always exact repeats. Identical values can stand only once.

Experiments:
E. faecium ATCC 700221 = assay: Broth microdilution MIC/MBC, E. faecium; type: cell-based, Enterococcus faecium; settings: for MBC E. faecium ATCC 700221: value in parentheses; for MIC E. faecium ATCC 700221: value before the parentheses, two values = two repeats
Method in brief: (§1)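 CLSI broth microdilution in cation-adjusted Mueller–Hinton broth. Log-phase cultures were diluted to 7.5 × 10^5 CFU/mL, then mixed 1:1 with 2-fold serial dilutions of gold complexes from DMSO or water stocks, in triplicate, and held 37 °C, 18 h, static. MIC: lowest concentration giving >90% inhibition by OD600 against medium-only and bacteria-only wells. […] E. coli ATCC 25922 quality control was checked each run with ciprofloxacin and […].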

[1] = test system: K. pneumoniae ATCC 700603; assay: Broth microdilution MIC/MBC, K. pneumoniae; type: cell-based, Klebsiella pneumoniae; settings: for MIC K. pneumoniae ATCC 700603: value before the parentheses, two values = two repeats; for MBC K. pneumoniae ATCC 700603: value in parentheses; for fold enhancement of activity over auranofin, K. pneumoniae: vs auranofin
Method in brief: as §1

A. baumannii NCTC 13420 = assay: Broth microdilution MIC/MBC, A. baumannii; type: cell-based, Acinetobacter baumannii; settings: for MIC A. baumannii NCTC 13420: value before the parentheses, two values = two repeats; for MBC A. baumannii NCTC 13420: value in parentheses
Log P determination = settings: n-octanol/water, Au by FAAS
S. aureus JE2 (USA300) = assay: Broth microdilution MIC/MBC, S. aureus; type: cell-based, Staphylococcus aureus; settings: for MIC S. aureus JE2 (USA300): value before the parentheses, two values = two repeats; for MBC S. aureus JE2 (USA300): value in parentheses
Method in brief: as §1

P. aeruginosa NCTC 13437 = assay: Broth microdilution MIC/MBC, P. aeruginosa; type: cell-based, Pseudomonas aeruginosa; settings: for MIC P. aeruginosa NCTC 13437: value before the parentheses, two values = two repeats; for MBC P. aeruginosa NCTC 13437: value in parentheses
Method in brief: as §1

rat = settings: cited from earlier work
E. cloacae NCTC 13405 = assay: Broth microdilution MIC/MBC, E. cloacae; type: cell-based, Enterobacter cloacae; settings: for MIC E. cloacae NCTC 13405: value before the parentheses, two values = two repeats; for MBC E. cloacae NCTC 13405: value in parentheses
Method in brief: as §1

A549 cells = assay: Cytotoxicity assay; type: cell-based, human
E. coli ATCC 25922 = assay: Broth microdilution MIC/MBC, E. coli; type: cell-based, Escherichia coli; settings: for MIC E. coli ATCC 25922: value before the parentheses, two values = two repeats; for MBC E. coli ATCC 25922: value in parentheses
Method in brief: as §1

all strains = assay: Broth microdilution, all strains taken together; type: cell-based; settings: vs auranofin
Gram-negative strains = assay: Broth microdilution, Gram-negative strains taken together; type: cell-based; settings: vs auranofin

SMILES	MBC E. faecium ATCC 700221 (E. faecium ATCC 700221) [µM]	MIC K. pneumoniae ATCC 700603 [1] [µM]	MBC K. pneumoniae ATCC 700603 [1] [µM]	MIC A. baumannii NCTC 13420 (A. baumannii NCTC 13420) [µM]	MBC A. baumannii NCTC 13420 (A. baumannii NCTC 13420) [µM]	log P (Log P determination)	MIC S. aureus JE2 (USA300) (S. aureus JE2 (USA300)) [µM]	MBC S. aureus JE2 (USA300) (S. aureus JE2 (USA300)) [µM]	MIC P. aeruginosa NCTC 13437 (P. aeruginosa NCTC 13437) [µM]	MBC P. aeruginosa NCTC 13437 (P. aeruginosa NCTC 13437) [µM]	rat acute oral LD50 (rat) [mg/kg]	MIC E. cloacae NCTC 13405 (E. cloacae NCTC 13405)	MBC E. cloacae NCTC 13405 (E. cloacae NCTC 13405) [µM]	MIC E. coli ATCC 25922 (E. coli ATCC 25922) [µM]	MBC E. coli ATCC 25922 (E. coli ATCC 25922) [µM]	MIC E. faecium ATCC 700221 (E. faecium ATCC 700221)	fold enhancement of activity over auranofin, K. pneumoniae [1]	other results
CC[PH](CC)(CC)[Au][S][C@@H]1O[C@H](COC(C)=O)[C@@H](OC(C)=O)[C@H](OC(C)=O)[C@H]1OC(C)=O [Compound 1, (2,3,4,6-Tetra-O-acetyl-1-thio-β-D-glucopyranosato)-(triethylphosphine) Gold(I), reference compound]	0.4	377	377	47	47	0.56	0.04	0.09	377	377	265	189 µM	189	24	24			MBC E. faecium (E. faecium ATCC 700221; Table S1): 0.25 µg/mL; MIC E. faecium (E. faecium ATCC 700221; Table S1): 0.12 µg/mL; MIC K. pneumoniae ATCC 700603 ([1]; listed as Auranofin): 377 µM; MBC K. pneumoniae ATCC 700603 ([1]; listed as Auranofin): 377 µM; MBC A. baumannii (A. baumannii NCTC 13420; MIC/MBC): 32 µg/mL; MIC A. baumannii (A. baumannii NCTC 13420; MIC/MBC): 32 µg/mL; MIC A. baumannii NCTC 13420 (A. baumannii NCTC 13420; listed as Auranofin): 47 µM; MBC A. baumannii NCTC 13420 (A. baumannii NCTC 13420; listed as Auranofin): 47 µM; MBC S. aureus (S. aureus JE2 (USA300); Table S1): 0.06 µg/mL; MIC S. aureus (S. aureus JE2 (USA300); Table S1): 0.03 µg/mL; IC50 (A549 cells; read-out: IC50 against A549 cells, means ± SEM from two independent experiments): 11.3 ± 1.9 µM; MBC E. coli (E. coli ATCC 25922; MIC/MBC): 16 µg/mL; MIC E. coli (E. coli ATCC 25922; MIC/MBC): 16 µg/mL
CC[PH](CC)(CC)[Au][S]c1ccc(N)cc1 [Compound 17, (4-Aminobenzenethiolato)(triethylphosphine) Gold(I)]	0.1	36	36	18	18	1.36		0.07	146	146		36 µM	36	9	9	0.02 µM	10	fold enhancement of activity over auranofin, E. faecium (E. faecium ATCC 700221; vs auranofin): more than 7; fold enhancement of activity over auranofin, all strains (all strains): up to 10
CC[P+](CC)(CC)[Au-][S]CCO [Compound 21, (2-Mercaptoethanolato)(triethylphosphine) Gold(I)]	0.6	20	20	10	82	1.19	0.03	0.03	41	41		5 µM and 10 µM	82	10	10	0.2 µM and 0.3 µM	19	fold enhancement of activity over auranofin, P. aeruginosa (P. aeruginosa NCTC 13437; vs auranofin): 9; fold enhancement of activity over auranofin, E. cloacae (E. cloacae NCTC 13405; vs auranofin): 19; fold enhancement of activity over auranofin, Gram-negative strains (Gram-negative strains): 5–19; cytotoxicity relative to auranofin (times less toxic) (A549 cells; A549 cells, vs auranofin): 1.6
CCP(CC)CC.[Au+].[Cl-] [Compound 25, (Triethylphosphine)gold Chloride]	0.7	46	46		23	1.74		0.2	92	183	79.0	23 µM	23	23	23			
